# Source: article PMC3354652 (Cancer Discovery, 2012)
# Entries after “also recorded” stand apart in the source; their conditions may differ.
# Legend:
# [1] = tested on: RIP-Tag2 mice; assay: Liver metastasis; type: in vivo, mouse
# [2] = tested on: RIP-Tag2 tumors; assay: Tumor invasion; type: in vivo, mouse
# [3] = tested on: RIP-Tag2 tumors; assay: Tumor vascularity; type: in vivo, mouse; settings: for intratumoral hypoxia / tumor vascularity: RIP-Tag2 mice treated from age 14 to 17 weeks; for HIF-1α protein by western blot: RIP-Tag2 tumors
# [4] = tested on: RIP-Tag2 mice; assay: Survival of RIP-Tag2 mice; type: in vivo, mouse
# [5] = tested on: Snail1, N-cadherin, vimentin; assay: Western blot of mesenchymal markers in RIP-Tag2 tumors; type: in vivo, mouse; settings: for bands for Snail1, N-cadherin and vimentin in western blots: RIP-Tag2 tumors treated from age 14 to 15 weeks
# How it was run: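 Tumors came from RIP-Tag2 mice treated from age 14 to 15 weeks with vehicle, anti-VEGF antibody, a kinase inhibitor, or a combination. Snail1, N-cadherin and vimentin were immunoblotted in tumor lysates. Bands were quantified by densitometry and expressed as fold over vehicle. Groups had 4-8 surviving mice. Groups were compared by Student's t test or ANOVA with Fisher's multiple-comparison test.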
# [6] = tested on: RIP-Tag2 tumors; assay: Tumor size; type: in vivo, mouse; settings: RIP-Tag2 mice treated from age 14 to 17 weeks
# [7] = tested on: Panc-1 tumors; assay: Orthotopic Panc-1 pancreatic adenocarcinomas in nude mice; type: in vivo, mouse
# [8] = tested on: c-Met; assay: c-Met mRNA, total c-Met and phospho-c-Met in RIP-Tag2 tumors; type: in vivo, mouse; settings: RIP-Tag2 tumors treated from age 14 to 15 weeks
# [9] = tested on: RIP-Tag2 tumors; settings: RIP-Tag2 mice; cited from earlier work
# [10] = RIP-Tag2 mice treated from age 14 to 17 weeks
# [11] = RIP-Tag2 mice treated from age 14 to 20 weeks
# [12] = RIP-Tag2 mice age 14 to 17 weeks, vs corresponding group without PF-04217903
# [13] = western blot, treated from age 14 to 15 weeks
compound,measurement,setting,value
"C[C@@H](Oc1cc(-c2cnn(C3CCNCC3)c2)cnc1N)c1c(Cl)ccc(F)c1Cl [PF-02341066, crizotinib]",liver metastases found per mouse,"[1]; RIP-Tag2 mice treated for 3 weeks, vehicle average of 20 per mouse",4
same,mice with liver metastases visible microscopically,[1]; [10],3 of 4
same,tumor invasiveness: Invasion index and trapped acinar cells,[2]; [10],reduced invasiveness
same,intratumoral hypoxia,[3],did not change
same,tumor vascularity,[3],did not change
"COc1cc2nccc(Oc3ccc(NC(=O)C4(C(=O)Nc5ccc(F)cc5)CC4)cc3)c2cc1OC [XL184, cabozantinib]",mice surviving until the experiment ended at age 20 weeks,[4]; RIP-Tag2 mice treated from 14 weeks of age,all
same,overall survival versus vehicle or anti-VEGF antibody,[4]; RIP-Tag2 mice treated from age 10 to 14 weeks,better overall survival
same,survival at 20 weeks,"[4]; RIP-Tag2 mice, treatment beginning at age 14 weeks, n = 6",100%
same,"bands for Snail1, N-cadherin and vimentin in western blots",[5],"less Snail1, N-cadherin, and vimentin"
same,liver micrometastases found,"[1]; RIP-Tag2 mice treated from age 10 to 14 weeks, 5 mice",none
same,mice with liver metastases visible microscopically,[1]; [10],none were detected; also recorded: None of 5
same,mice with small liver metastases,[1]; [11],5 of 6
same,number of liver metastases per sectional area,[1]; [11],0.3 ± 0.2 metastases/mm^2
same,area density of trapped amylase-positive acinar cells in tumors,[2]; [10],2.6 ± 0.4%
same,fewer amylase-positive (trapped acinar) cells than 14-week old onset controls,"[2]; RIP-Tag2 mice treated from age 14 to 17 weeks, onset controls 4.8 ± 0.5%",46%
same,tumor shape and invasiveness,[2]; younger RIP-Tag2 mice treated from age 10 to 14 weeks,rounder and less invasive
same,reduction in tumor vascularity,"[3]; RIP-Tag2 mice, 3 weeks treatment",79%
same,mean sectional area of tumors,[6],0.7 ± 0.1 mm^2
OCCn1cc(-c2cnc3nnn(Cc4ccc5ncccc5c4)c3n2)cn1 [PF-04217903],"bands for Snail1, N-cadherin and vimentin in western blots",[5],weaker
same,average decrease in volume of metastases (metastatic tumor burden),[1]; [12],78%
same,reduction in mean diameter of liver metastases when PF-04217903 was combined,[1]; [12],40%
same,mice with liver metastases visible microscopically,[1]; [10],1 of 7 and one of 7
same,vascular pruning and intratumoral hypoxia,[7]; 3 weeks treatment,little effect
same,tumor vascularity,[3],no reduction in overall vascularity
same,HIF-1α protein by western blot,[3],not increased
CCN(CC)CCNC(=O)c1c(C)[nH]c(/C=C2\C(=O)Nc3ccc(F)cc32)c1C [sunitinib],survival during the 3-week treatment,"[4]; RIP-Tag2 mice, age 14 to 17 weeks, vehicle 42%",80%
same,"N-cadherin densitometry value, times greater than vehicle",[5]; [13],10 times
same,"Snail1 densitometry value, times greater than vehicle",[5]; [13],3 times
same,"vimentin densitometry value, times greater than vehicle",[5]; [13],5 times
same,number of liver metastases per sectional area,[1]; 17-week old RIP-Tag2 mice treated for 3 weeks,1.3 ± 1.2 metastases/mm^2
same,number of liver metastases compared to the 17-week old vehicle group,[1]; [10],twice
same,size of liver metastases compared to vehicle group,[1]; [10],4 times
same,mean diameter of liver metastases,"[1]; RIP-Tag2 mice treated from age 14 to 17 weeks, vehicle 90 ± 9 μm",369 ± 267 μm
same,"c-Met mRNA expression, fold the control value",[8],6 fold
same,intratumoral hypoxia assessed by pimonidazole staining,[7]; 3 weeks treatment,doubling
same,invasiveness reflected by intratumoral acinar cells stained for amylase,[7]; 3 weeks treatment,exaggerated
same,reduction in tumor vascularity,[7]; 3 weeks treatment,75%
same,tumor growth by bioluminescence imaging,[7]; 3 weeks treatment,grew slower
same,mice with micrometastases in the liver,[7]; early stage,4 of 6
same,tumor invasiveness: Invasion index and trapped acinar cells,[2]; [10],significantly greater
same,intratumoral hypoxia,[3],greater hypoxia
same,tumor vascularity,[3],fewer blood vessels
same,HIF-1α protein by western blot,[3],greater
same,mean sectional area of tumors,[6],3.7 ± 0.8 mm^2
same,"sectional area of tumors, less than age-matched vehicle controls",[6],78%
"COc1cc2c(Oc3ccc(NC(=O)C4(C(=O)Nc5ccc(F)cc5)CC4)cc3F)ccnc2cc1OCCCN1CCOCC1 [XL880, foretinib]",invasion and tumor cells in the liver,[9],decreases invasion and the appearance of tumor cells in the liver
same,tumor growth,[9],slows tumor growth
